# Data from ChEMBL document CHEMBL4043093, “2-Oxo-3, 4-dihydropyrimido[4, 5-d]pyrimidinyl derivatives as new irreversible pan fibroblast growth factor receptor (FGFR) inhibitors” (Eur J Med Chem, 2017).
# Legend:
# [1] = target: Serine/threonine-protein kinase NLK (Homo sapiens) (UniProt Q9UBE8); assay: Inhibition of wild-type human full length NLK (M13 to E527 residues) expressed in Escherichia coli BL21 assessed as residual activity at 1000 nM after 30 mins by Kinomescan method relative to control
# Chain of Serine/threonine-protein kinase NLK (Homo sapiens) (Q9UBE8 whole entry, the tested form may be a part): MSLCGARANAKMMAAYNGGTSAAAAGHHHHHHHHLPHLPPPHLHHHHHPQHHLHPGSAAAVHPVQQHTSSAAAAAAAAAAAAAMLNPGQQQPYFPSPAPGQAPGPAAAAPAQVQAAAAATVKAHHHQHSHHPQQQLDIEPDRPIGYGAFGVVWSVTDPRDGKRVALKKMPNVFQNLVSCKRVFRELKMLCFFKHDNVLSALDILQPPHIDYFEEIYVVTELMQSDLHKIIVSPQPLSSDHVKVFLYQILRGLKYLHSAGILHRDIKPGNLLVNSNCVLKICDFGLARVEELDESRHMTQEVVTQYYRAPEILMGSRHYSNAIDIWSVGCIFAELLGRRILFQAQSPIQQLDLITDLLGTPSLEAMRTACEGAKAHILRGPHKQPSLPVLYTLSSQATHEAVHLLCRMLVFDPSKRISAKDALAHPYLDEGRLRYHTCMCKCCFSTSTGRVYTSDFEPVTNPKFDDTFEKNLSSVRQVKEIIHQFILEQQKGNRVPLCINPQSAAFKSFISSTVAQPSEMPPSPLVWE
# Summary of the method: (§1)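 Single-concentration screen at 1 µM across a 456-kinase KINOMEscan panel. The read-out is Percent Control for each kinase.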
# [2] = target: Mitogen-activated protein kinase kinase kinase kinase 3 (Homo sapiens) (UniProt Q8IVH8); assay: Inhibition of wild-type human partial length MAP4K3 (M1 to D301 residues) expressed in Escherichia coli BL21 assessed as residual activity at 1000 nM after 30 mins by Kinomescan method relative to control
# Chain of Mitogen-activated protein kinase kinase kinase kinase 3 (Homo sapiens) (Q8IVH8 whole entry, the tested form may be a part): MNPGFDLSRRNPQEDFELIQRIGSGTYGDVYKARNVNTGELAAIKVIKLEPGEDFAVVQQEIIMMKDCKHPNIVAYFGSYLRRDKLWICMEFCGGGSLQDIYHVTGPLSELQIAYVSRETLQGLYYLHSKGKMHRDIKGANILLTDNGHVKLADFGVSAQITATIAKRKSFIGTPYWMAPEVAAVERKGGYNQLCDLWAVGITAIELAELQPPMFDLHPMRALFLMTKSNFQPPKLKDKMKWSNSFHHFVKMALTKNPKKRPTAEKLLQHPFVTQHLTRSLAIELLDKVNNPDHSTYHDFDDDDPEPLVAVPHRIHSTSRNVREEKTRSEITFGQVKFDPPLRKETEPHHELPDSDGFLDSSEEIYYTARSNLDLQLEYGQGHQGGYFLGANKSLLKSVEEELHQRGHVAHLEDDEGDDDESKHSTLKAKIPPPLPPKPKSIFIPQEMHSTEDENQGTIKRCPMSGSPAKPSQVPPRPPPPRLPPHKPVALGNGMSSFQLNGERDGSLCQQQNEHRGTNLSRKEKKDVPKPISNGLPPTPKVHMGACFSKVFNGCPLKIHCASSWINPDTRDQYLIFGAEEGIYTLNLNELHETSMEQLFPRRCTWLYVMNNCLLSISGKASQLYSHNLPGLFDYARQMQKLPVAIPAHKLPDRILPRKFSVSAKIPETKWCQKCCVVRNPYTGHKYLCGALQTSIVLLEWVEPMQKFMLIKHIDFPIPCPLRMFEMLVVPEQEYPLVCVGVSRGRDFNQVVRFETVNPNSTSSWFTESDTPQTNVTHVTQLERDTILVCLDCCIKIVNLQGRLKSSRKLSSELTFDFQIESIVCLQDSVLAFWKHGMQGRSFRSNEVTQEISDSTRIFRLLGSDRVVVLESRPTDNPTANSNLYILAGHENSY
# [3] = target: Serine/threonine-protein kinase mTOR (Homo sapiens) (UniProt P42345); assay: Inhibition of wild-type human partial length MTOR (L1382 to W2549 residues) expressed in HEK293 cells assessed as residual activity at 1000 nM after 30 mins by Kinomescan method relative to control; type: cell-based
# [4] = target: Focal adhesion kinase 1 (Homo sapiens) (UniProt Q05397); assay: Inhibition of wild-type human partial length FAK (D402 to R696 residues) expressed in Escherichia coli BL21 assessed as residual activity at 1000 nM after 30 mins by Kinomescan method relative to control
# [5] = target: Serine/threonine-protein kinase MARK2 (Homo sapiens) (UniProt Q7KZI7); assay: Inhibition of wild-type human partial length MARK2 (M1 to R450 residues) expressed in Escherichia coli BL21 assessed as residual activity at 1000 nM after 30 mins by Kinomescan method relative to control
# Chain of Serine/threonine-protein kinase MARK2 (Homo sapiens) (Q7KZI7 whole entry, the tested form may be a part): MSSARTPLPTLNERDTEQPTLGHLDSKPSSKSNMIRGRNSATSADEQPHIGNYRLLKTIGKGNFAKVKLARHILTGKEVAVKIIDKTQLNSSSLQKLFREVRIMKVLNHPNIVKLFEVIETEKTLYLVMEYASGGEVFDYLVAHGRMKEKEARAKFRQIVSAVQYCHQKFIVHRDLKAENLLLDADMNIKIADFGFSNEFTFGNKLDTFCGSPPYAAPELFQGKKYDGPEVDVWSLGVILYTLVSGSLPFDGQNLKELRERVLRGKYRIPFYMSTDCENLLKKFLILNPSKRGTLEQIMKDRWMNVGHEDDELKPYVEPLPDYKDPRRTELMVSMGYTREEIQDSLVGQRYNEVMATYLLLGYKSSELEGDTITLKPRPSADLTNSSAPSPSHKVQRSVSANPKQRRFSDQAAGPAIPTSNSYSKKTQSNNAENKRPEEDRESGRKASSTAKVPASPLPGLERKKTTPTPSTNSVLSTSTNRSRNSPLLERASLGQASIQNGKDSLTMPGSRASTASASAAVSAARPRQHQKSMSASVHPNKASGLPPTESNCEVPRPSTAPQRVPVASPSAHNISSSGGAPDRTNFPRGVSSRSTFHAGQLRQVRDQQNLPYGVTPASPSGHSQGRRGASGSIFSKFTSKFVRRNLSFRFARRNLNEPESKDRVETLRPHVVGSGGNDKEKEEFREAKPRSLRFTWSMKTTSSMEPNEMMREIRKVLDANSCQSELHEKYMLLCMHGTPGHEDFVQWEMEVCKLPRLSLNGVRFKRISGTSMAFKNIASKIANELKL
# [6] = tested on: Tyrosine-protein kinase ABL1 (Homo sapiens), P00519 [Q252H]; assay: Inhibition of human phosphorylated ABL1 Q252H mutant expressed in HEK293 cells assessed as residual activity at 1000 nM after 30 mins by Kinomescan method relative to control; type: cell-based
# Summary of the method: (§2)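 Single-point screen at a fixed 1 µM, run within a 456-kinase DiscoveRx KINOMEscan panel. Each kinase's read-out is Percent Control, i.e. signal relative to a control without compound. Hits were scored by a Percent Control < 35 cut-off, and an S(35) selectivity score was calculated across the non-mutant kinases.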
# [7] = target: Megakaryocyte-associated tyrosine-protein kinase (Homo sapiens) (UniProt P42679); assay: Inhibition of wild-type human full length CTK (M43 to P508 residues) expressed in HEK293 cells assessed as residual activity at 1000 nM after 30 mins by Kinomescan method relative to control; type: cell-based; summary of the method: as §1
# [8] = target: Serine/threonine-protein kinase DCLK2 (Homo sapiens) (UniProt Q8N568); assay: Inhibition of wild-type human partial length DCAMKL2 (K273 to V664 residues) expressed in Escherichia coli BL21 assessed as residual activity at 1000 nM after 30 mins by Kinomescan method relative to control
# Chain of Serine/threonine-protein kinase DCLK2 (Homo sapiens) (Q8N568 whole entry, the tested form may be a part): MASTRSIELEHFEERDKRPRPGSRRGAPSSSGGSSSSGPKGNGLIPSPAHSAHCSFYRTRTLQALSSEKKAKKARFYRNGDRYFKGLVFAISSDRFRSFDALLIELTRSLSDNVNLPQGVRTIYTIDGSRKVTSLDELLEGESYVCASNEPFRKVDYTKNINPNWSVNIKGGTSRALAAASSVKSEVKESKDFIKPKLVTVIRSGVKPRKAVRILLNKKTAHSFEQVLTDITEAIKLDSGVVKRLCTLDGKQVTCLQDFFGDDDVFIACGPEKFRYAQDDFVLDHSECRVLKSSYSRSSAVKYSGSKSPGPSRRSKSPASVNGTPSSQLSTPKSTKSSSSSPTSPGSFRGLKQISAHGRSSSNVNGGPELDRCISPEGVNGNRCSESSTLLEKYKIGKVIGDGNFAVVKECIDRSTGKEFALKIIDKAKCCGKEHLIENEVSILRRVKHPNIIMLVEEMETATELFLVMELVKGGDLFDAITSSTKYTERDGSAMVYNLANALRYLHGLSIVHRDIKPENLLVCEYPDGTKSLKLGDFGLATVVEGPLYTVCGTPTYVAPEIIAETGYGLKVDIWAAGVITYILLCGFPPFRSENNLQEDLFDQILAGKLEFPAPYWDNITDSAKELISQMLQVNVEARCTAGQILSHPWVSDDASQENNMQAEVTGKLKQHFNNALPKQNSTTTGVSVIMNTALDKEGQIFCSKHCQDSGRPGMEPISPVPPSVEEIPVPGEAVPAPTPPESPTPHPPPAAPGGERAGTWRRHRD
# [9] = target: Dual specificity tyrosine-phosphorylation-regulated kinase 1B (Homo sapiens) (UniProt Q9Y463); assay: Inhibition of wild-type human full length DYRK1B (M1 to S629 residues) expressed in Escherichia coli BL21 assessed as residual activity at 1000 nM after 30 mins by Kinomescan method relative to control; summary of the method: as §1
# [10] = target: RAF proto-oncogene serine/threonine-protein kinase (Homo sapiens) (UniProt P04049); assay: Inhibition of wild-type human partial length RAF1 (I330 to T640 residues) expressed in Escherichia coli BL21 assessed as residual activity at 1000 nM after 30 mins by Kinomescan method relative to control
# Chain of RAF proto-oncogene serine/threonine-protein kinase (Homo sapiens) (P04049 whole entry, the tested form may be a part): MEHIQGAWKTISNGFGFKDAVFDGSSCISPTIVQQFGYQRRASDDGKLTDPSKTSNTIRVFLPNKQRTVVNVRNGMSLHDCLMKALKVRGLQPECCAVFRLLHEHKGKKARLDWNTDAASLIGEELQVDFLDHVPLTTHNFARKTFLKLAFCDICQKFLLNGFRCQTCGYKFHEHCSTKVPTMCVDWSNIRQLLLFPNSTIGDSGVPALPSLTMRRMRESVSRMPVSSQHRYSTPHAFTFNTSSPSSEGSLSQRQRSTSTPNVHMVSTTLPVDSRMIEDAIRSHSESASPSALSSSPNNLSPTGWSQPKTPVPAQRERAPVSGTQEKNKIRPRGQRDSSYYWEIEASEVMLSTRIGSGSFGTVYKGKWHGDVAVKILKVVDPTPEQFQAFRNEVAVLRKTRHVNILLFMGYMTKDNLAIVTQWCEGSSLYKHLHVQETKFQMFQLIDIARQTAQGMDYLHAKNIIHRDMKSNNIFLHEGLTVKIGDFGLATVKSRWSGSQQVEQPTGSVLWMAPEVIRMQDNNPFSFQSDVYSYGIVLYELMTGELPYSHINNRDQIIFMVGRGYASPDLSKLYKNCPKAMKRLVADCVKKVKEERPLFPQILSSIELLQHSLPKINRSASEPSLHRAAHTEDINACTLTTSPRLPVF
# [11] = target: Tyrosine-protein kinase BTK (Homo sapiens) (UniProt Q06187); assay: Inhibition of wild-type human full length BTK (M1 to S659 residues) expressed in HEK293 cells assessed as residual activity at 1000 nM after 30 mins by Kinomescan method relative to control; type: cell-based; summary of the method: as §2
# Chain of Tyrosine-protein kinase BTK (Homo sapiens) (Q06187 whole entry, the tested form may be a part): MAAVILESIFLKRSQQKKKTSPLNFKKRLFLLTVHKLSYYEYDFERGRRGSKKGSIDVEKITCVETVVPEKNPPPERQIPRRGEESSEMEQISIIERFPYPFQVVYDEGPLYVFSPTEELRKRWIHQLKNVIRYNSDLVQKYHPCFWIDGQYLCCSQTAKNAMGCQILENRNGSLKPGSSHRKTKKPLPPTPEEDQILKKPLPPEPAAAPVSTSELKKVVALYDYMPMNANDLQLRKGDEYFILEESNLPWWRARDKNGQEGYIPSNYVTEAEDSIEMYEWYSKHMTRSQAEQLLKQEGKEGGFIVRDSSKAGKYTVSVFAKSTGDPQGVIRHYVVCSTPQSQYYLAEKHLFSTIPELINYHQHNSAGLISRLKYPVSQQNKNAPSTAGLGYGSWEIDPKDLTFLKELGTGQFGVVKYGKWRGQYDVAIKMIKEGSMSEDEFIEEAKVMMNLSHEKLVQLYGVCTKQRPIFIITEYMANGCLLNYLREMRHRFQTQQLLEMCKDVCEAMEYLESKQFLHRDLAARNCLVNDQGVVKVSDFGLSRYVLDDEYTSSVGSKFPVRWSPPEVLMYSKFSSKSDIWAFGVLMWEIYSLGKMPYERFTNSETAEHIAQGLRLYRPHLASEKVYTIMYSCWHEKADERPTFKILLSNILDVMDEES
# [12] = target: Serine/threonine-protein kinase Nek4 (Homo sapiens) (UniProt P51957); assay: Inhibition of wild-type human full length NEK4 (M1 to F841 residues) expressed in HEK293 cells assessed as residual activity at 1000 nM after 30 mins by Kinomescan method relative to control; type: cell-based; summary of the method: as §1
# [13] = target: Serine/threonine-protein kinase MAK (Homo sapiens) (UniProt P20794); assay: Inhibition of wild-type human partial length MAK (M1 to P314 residues) expressed in Escherichia coli BL21 assessed as residual activity at 1000 nM after 30 mins by Kinomescan method relative to control
# [14] = target: Myosin light chain kinase family member 4 (Homo sapiens) (UniProt Q86YV6); assay: Inhibition of wild-type human partial length MYLK4 (V79 to S380 residues) expressed in Escherichia coli BL21 assessed as residual activity at 1000 nM after 30 mins by Kinomescan method relative to control
# [15] = target: Serine/threonine-protein kinase DCLK3 (Homo sapiens) (UniProt Q9C098); assay: Inhibition of wild-type human partial length DCAMKL3 (E140 to V628 residues) expressed in Escherichia coli BL21 assessed as residual activity at 1000 nM after 30 mins by Kinomescan method relative to control
# [16] = target: Ribosomal protein S6 kinase alpha-2 (Homo sapiens) (UniProt Q15349); assay: Inhibition of wild-type human partial length C-terminal RSK2 kinase domain 2 (V402 to S715 residues) expressed in HEK293 cells assessed as residual activity at 1000 nM after 30 mins by Kinomescan method relative to control; type: cell-based
# [17] = tested on: Serine/threonine-protein kinase B-raf (Homo sapiens), P15056 [V600E]; assay: Inhibition of human partial length BRAF V600E mutant (S429 to E741 residues) expressed in HEK293 cells assessed as residual activity at 1000 nM after 30 mins by Kinomescan method relative to control; type: cell-based
# Summary of the method: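 KINOMEscan binding panel of 456 kinases, with the test compound at a single concentration of 1 µM. Read-out is Percent Control.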
# [18] = target: 5'-AMP-activated protein kinase catalytic subunit alpha-2 (Homo sapiens) (UniProt P54646); assay: Inhibition of wild-type human partial length AMPK alpha2 (M1 to E306 residues) expressed in Escherichia coli BL21 assessed as residual activity at 1000 nM after 30 mins by Kinomescan method relative to control
# [19] = target: Bone morphogenetic protein receptor type-1B (Homo sapiens) (UniProt O00238); assay: Inhibition of wild-type human partial length BMPR1B (D178 to L502 residues) expressed in HEK293 cells assessed as residual activity at 1000 nM after 30 mins by Kinomescan method relative to control; type: cell-based
# [20] = target: Cyclin-dependent kinase 7 (Homo sapiens) (UniProt P50613); assay: Inhibition of wild-type human full length CDK7 (M1 to L344 residues) expressed in HEK293 cells assessed as residual activity at 1000 nM after 30 mins by Kinomescan method relative to control; type: cell-based; summary of the method: as §2
# [21] = target: Activin receptor type-1-like (Homo sapiens) (UniProt P37023); assay: Inhibition of wild-type human ACVRL1 (L164 to Q503 residues) expressed in Escherichia coli BL21 assessed as residual activity at 1000 nM after 30 mins by Kinomescan method relative to control; summary of the method: as §2
# Chain of Activin receptor type-1-like (Homo sapiens) (P37023 whole entry, the tested form may be a part): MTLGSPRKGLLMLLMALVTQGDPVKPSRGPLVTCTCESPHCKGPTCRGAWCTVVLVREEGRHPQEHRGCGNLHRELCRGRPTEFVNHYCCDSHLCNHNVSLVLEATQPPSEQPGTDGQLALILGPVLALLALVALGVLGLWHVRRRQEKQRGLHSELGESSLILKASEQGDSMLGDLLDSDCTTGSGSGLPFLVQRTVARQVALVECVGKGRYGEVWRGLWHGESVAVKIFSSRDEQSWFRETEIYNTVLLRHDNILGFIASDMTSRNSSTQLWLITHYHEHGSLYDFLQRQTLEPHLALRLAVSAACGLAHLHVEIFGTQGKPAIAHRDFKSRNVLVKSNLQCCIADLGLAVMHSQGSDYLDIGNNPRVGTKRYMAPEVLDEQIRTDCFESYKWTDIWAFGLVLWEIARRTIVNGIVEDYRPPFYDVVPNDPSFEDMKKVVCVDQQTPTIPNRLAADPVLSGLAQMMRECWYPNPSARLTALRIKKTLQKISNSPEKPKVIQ
compound,measurement,setting,value
COc1cc(OC)c(Cl)c(N2Cc3cnc(Nc4ccc(F)cc4)nc3N(C3CCN(C(=O)/C=C/CN(C)C)CC3)C2=O)c1Cl,Activity,[1],98%
same,Activity,[2],88%
same,Activity,[3],93%
same,Activity,[4],78%
same,Activity,[5],90%
same,Activity,[6],31%
same,Activity,[7],100%
same,Activity,[8],73%
same,Activity,[9],81%
same,Activity,[10],96%
same,Activity,[11],99%
same,Activity,[12],100%
same,Activity,[13],100%
same,Activity,[14],85%
same,Activity,[15],81%
same,Activity,[16],96%
same,Activity,[17],83%
same,Activity,[18],89%
same,Activity,[19],97%
same,Activity,[20],100%
same,Activity,[21],100%
